Results reported in ChEMBL document CHEMBL1136806, “Synthesis and in vitro and in vivo antimalarial activity of N1-(7-chloro-4-quinolyl)-1,4-bis(3-aminopropyl)piperazine derivatives” (J Med Chem, 2003).

How the values were obtained:
MRC5 [1] = test: Cytotoxicity was tested on human diploid embryonic lung cell line (MRC-5) (in vitro); assay type: functional
Plasmodium falciparum [2] = test: In vitro antimalarial activity against Plasmodium falciparum FcB1; assay type: functional, organism-based
Procedure, shortened: (§1)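 Asynchronous P. falciparum FcB1 cultures in human erythrocytes (0.5% parasitemia, 1% hematocrit) were exposed to serial dilutions for 24 h at 37 °C. [3H]-hypoxanthine was then added. Incorporation was compared with drug-free controls, DMSO ≤0.1%. IC50 came from the concentration–response curve, reported as mean ± SD of three experiments.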

[3] = Vacuolar accumulation ratio was determined; assay type: functional
Procedure, shortened: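 Calculated, not measured: Henderson–Hasselbalch-derived equation using predicted pKa values, assuming vacuolar pH 5.0 and external pH 7.4.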

[4] = Partition coefficient was determined by dividing the concentration of compound in 1-octanol by concentration in aqueous phase at pH 5.0; assay type: physicochemical; details: 1-octanol/aqueous phase, read-out: Log D5.0
[5] = Partition coefficient was determined by dividing the concentration of compound in 1-octanol by concentration in aqueous phase at pH 7.4; assay type: physicochemical; details: 1-octanol/aqueous phase, read-out: Log D7.4
MRC5 [6] = test: Cytotoxicity of compound was tested on human diploid embryonic lung cell line (MRC-5); assay type: functional
Plasmodium falciparum [7] = test: Antimalarial activity against Plasmodium falciparum FcB1; assay type: functional, organism-based; procedure, shortened: as §1

SMILES	IC50 (Plasmodium falciparum [2]) [µM]	logD [5]	CC50 (MRC5 [1]) [µM]	further results
O=C(NCCCN1CCN(CCCNc2ccnc3cc(Cl)ccc23)CC1)c1cccc(Oc2ccccc2)c1	0.0208	–	5	VAR [3]: 29500
CCCCN(CCCC)CCCN1CCN(CCCNc2ccnc3cc(Cl)ccc23)CC1	–	1.92	–	logD [4]: -1.75
COc1ccc(C(=O)NCCCN2CCN(CCCNc3ccnc4cc(Cl)ccc34)CC2)cc1	0.0202	–	4	–
Clc1ccc2c(NCCCN3CCN(CCCN(CC4CC4)CC4CC4)CC3)ccnc2c1	–	1.16	–	logD [4]: < -2.78
CCN(CC)CCCC(C)Nc1ccnc2cc(Cl)ccc12 (stereo not drawn) [CHLOROQUINE]	–	–	–	VAR [3]: 53600; CC50 (MRC5 [6]): 50 µM
Clc1ccc2c(NCCCN3CCN(CCCNc4ccnc5cc(Cl)ccc45)CC3)ccnc2c1	–	–	–	IC50 (Plasmodium falciparum [7]): 0.023 µM; CC50 (MRC5 [6]): < 1 µM
COc1ccc(CN(CCCN2CCN(CCCNc3ccnc4cc(Cl)ccc34)CC2)Cc2ccc(OC)cc2)cc1	0.0096	–	1	–

More lines, main results first:

IC50 (Plasmodium falciparum [2]) [µM]	logD [5]	SMILES	CC50 (MRC5 [1]) [µM]	further results
0.0741	–	Clc1ccc2c(NCCCN3CCN(CCCNCc4ccnc5ccccc45)CC3)ccnc2c1	1.2	–
0.0674	–	O=C(Cc1ccccc1)NCCCN1CCN(CCCNc2ccnc3cc(Cl)ccc23)CC1	4	–
–	> 2.78	O=C(NCCCN1CCN(CCCNc2ccnc3cc(Cl)ccc23)CC1)C1CC1	–	logD [4]: -0.23
0.0262	–	Clc1ccc2c(NCCCN3CCN(CCCN(CCc4ccccc4)CCc4ccccc4)CC3)ccnc2c1	1	–
0.0185	–	Clc1ccc2c(NCCCN3CCN(CCCNCCc4ccccc4)CC3)ccnc2c1	5	–
–	> 2.78	O=C(NCCCN1CCN(CCCNc2ccnc3cc(Cl)ccc23)CC1)c1ccc([N+](=O)[O-])cc1	–	logD [4]: 0.31
–	1.06	CCCC(=O)NCCCN1CCN(CCCNc2ccnc3cc(Cl)ccc23)CC1	–	–
